Only some compounds are listed: those with a hit (about 5.2% of all), similar ones and a draw of the others.
NS3 helicase inh: inhibitors of Hepatitis C virus NS3 helicase. inhibition, % at 10.9 µM. NS3 helicase DNA unwinding, Cy5 molecular beacon fluorescence. AID 1800. hit rate 0.56% among 290,000;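 active = inhibition above the mean of all tested compounds plus 3 SD, set per campaign, cut at about 35% in these data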
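Material: hepatitis C virus NS3 helicase domain fragment enzyme; measured by: Cy5 fluorescence, 0 and 60 min reads; control set: DMSO and thioflavine S; incubation: 60 min unwinding reaction at 25 °C after ATP addition; read-out basis: % inhibition from 60/0 min fluorescence ratio, DMSO 0%, thioflavine S 100%; repeats: singlicate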
ALR H2O2 inh: human ALR oxidase inhibition via reduced H2O2. P55789. purified ALR, DTT oxidation, H2O2 HRP-luminol luminescence. inhibition, % (no concentration beside the values). hit rate 3.8% among 290,000. AID 485317;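 active = mean replicate inhibition above about 79%, with every replicate also reaching it, limit read from the data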
Target sequence (P55789 whole entry, looked up): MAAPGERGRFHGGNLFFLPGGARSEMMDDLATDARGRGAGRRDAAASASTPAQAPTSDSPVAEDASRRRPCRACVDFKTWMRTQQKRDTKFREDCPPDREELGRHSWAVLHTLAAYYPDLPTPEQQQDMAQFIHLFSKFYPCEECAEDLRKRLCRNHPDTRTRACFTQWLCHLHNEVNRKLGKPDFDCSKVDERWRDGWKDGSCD
EBNA-1 inhibitor: blocks EBNA-1 binding to DNA | EBNA-1 DNA binding, fluorescence polarization | AID 1950 | inhibition, % at 14.8 µM | hit rate 0.34% among 300,000; in the data active = inhibition above about 28%
ZTA DNA inh: ZTA (EBV) inhibition in EBNA-1 counter-screen. P03206. ZTA-DNA binding, fluorescence polarization. inhibition, % at 11 µM. hit rate 0.15% among 320,000. AID 2234; in the data active = inhibition above about 33%
Target sequence (P03206 whole entry, looked up): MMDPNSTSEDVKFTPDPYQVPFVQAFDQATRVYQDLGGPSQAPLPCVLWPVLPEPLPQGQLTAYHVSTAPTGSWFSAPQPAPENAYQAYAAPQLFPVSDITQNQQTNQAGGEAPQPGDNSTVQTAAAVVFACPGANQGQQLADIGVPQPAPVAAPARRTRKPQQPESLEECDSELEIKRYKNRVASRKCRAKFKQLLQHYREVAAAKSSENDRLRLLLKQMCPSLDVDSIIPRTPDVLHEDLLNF
core dimer inh: blocks dimerization of HCV core protein. hit rate 0.33% among 300,000. inhibition, % at 5 µM. TR-FRET GST/Flag-core106 dimerization, 1536-well. AID 1899;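 active = inhibition above the mean of all tested compounds plus 3 SD, set per screening campaign, cut at about 45% in these data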
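System: GST-tagged and Flag-tagged HCV core protein residues 1-106 / Input: core106 proteins, GST 13.5 nM and Flag 17 nM / Buffer or medium: KF-containing HEPES buffer, pH 7.45, DTT, CHAPS, BSA / Probe or stimulus: Eu-anti-GST and XL665-anti-Flag labelled anti-tag antibodies / Schedule: 4 h, 22.5 °C incubation / Technique: TR-FRET 671 and 617 nm emission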
PfM18AAP inh: blocks P. falciparum M18 aspartyl aminopeptidase; recombinant PfM18AAP, H-Glu-NHMec fluorogenic cleavage; inhibition, % at 7.35 µM; hit rate 1.2% among 290,000; AID 1822;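 active = inhibition above the campaign mean inhibition over all tested compounds plus 3 SD, cut at about 28% in these data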
Hits are given with their value; – = inactive; ? = inconclusive; · = not tested or not shown.

SMILES | NS3 helicase inh | ALR H2O2 inh | EBNA-1 inhibitor | ZTA DNA inh | core dimer inh | PfM18AAP inh
COc1ccc(-c2nc(CS(=O)CC(=O)NCc3ccc(Cl)cc3)c(C)o2)cc1OC (stereo not drawn) | – | 99 | – | – | – | –
C[C@]12CC[C@@H]3c4cc(O)c(O)cc4CC[C@H]3[C@@H]1CC[C@@H]2O | – | – | – | – | – | 67
COc1ccc(-c2cc(C(=O)NN)[nH]n2)cc1OC | – | 98 | – | – | – | –
COc1ccccc1Cn1c(=S)[nH]c2ccc(F)cc2c1=O | – | · | – | – | – | –
Nc1nc(-c2cc3c(cc2Cl)OCCO3)cs1 | – | 99.4 | – | – | – | –
O=C(N/N=C/c1sc(N2CCCCC2)nc1-c1cccs1)C1CC1 | – | – | – | – | – | –
CN1C=CC=C/C1=C1\SC(=S)N(c2ccccc2)C1=O | – | 99 | – | – | – | –
C#CCOc1ccccc1CNc1ccccc1 | – | 98 | – | – | – | –
CCOC(=O)c1ccc(Oc2coc3cc(O)ccc3c2=O)cc1 | – | – | – | – | – | –
Nn1c(SCc2cn3cc(Cl)ccc3n2)nnc1-c1ccncc1 | – | 97.6 | – | – | – | –
O=S(=O)(N/N=C\c1ccc2c(c1)OCO2)c1ccc(F)cc1 | – | 86 | · | · | · | –
CCCCC(=O)Nc1ccnc(-c2cccnc2)n1 | – | 84.8 | – | – | – | –
CC1=CC(C)(C)N2C(=O)C(=Nc3ccc(O)cc3)c3cccc1c32 | – | 97 | – | – | – | –
CN(CC(=O)Nc1ccccc1Cl)C(=O)CSc1nc2ccccc2s1 | – | 85 | – | – | – | –
CN(C)S(=O)(=O)c1ccc(-c2csc(N/N=C/c3ccc(O)cc3)n2)cc1 | – | · | – | – | – | –
CCOc1cc(/C=N/Nc2ccccc2Cl)ccc1OCC(=O)O | 53 | 99 | – | – | – | –
O=C(CSc1nnc(-c2ccc(O)cc2)o1)Nc1cccc(O)c1 | – | · | – | – | – | –
CCCCCN(C(=O)CCC(=O)OCCOc1cccc(C)c1)c1c(N)n(CCCC)c(=O)[nH]c1=O | · | – | – | – | – | ·
Cc1cc(CSc2nc(C)cc(=O)[nH]2)c2ncccc2c1 | – | · | – | – | – | –
N=C1/C(=C\c2ccc(OC(=O)c3ccco3)cc2)C(=O)N=C2SC(N3CCCCC3)=NN12 | – | – | – | – | – | –
CCOc1cc(/C=C2/NC(=O)NC2=O)cc([N+](=O)[O-])c1O | – | 94 | – | – | – | –
O=C(Nc1cccc(-c2cn3ccsc3n2)c1)c1ccccc1 | – | 91 | – | – | – | –
O=S(c1ccc2ccccc2c1)c1cnns1 (stereo not drawn) | – | 98.7 | – | – | – | –
Cc1ccc2c(c1)CCCN2S(=O)(=O)c1cccc(C(=O)Nc2ccccc2C(=O)O)c1 | – | 98 | – | – | – | –
CCN(CC)S(=O)(=O)c1cccc(-c2n[nH]c(=S)n2/N=C/c2ccc(OC)cc2)c1 | – | · | – | – | – | –
SMILES | NS3 helicase inh | ALR H2O2 inh | EBNA-1 inhibitor | ZTA DNA inh | core dimer inh | PfM18AAP inh
COC(=O)c1ccc(OC(=O)C2CSC3(C)CCC(=O)N23)cc1 (stereo not drawn) | · | – | – | – | – | ·
CCCC[n+]1c(C)sc2ccc(C)cc21 | – | – | – | – | – | –
COC(=O)Sc1nnc(-c2ccc(Br)cc2)o1 | – | 97.7 | – | – | – | –
O=C(O)[C@@H]1[C@H]2C[C@H]3c4[nH]c5ccccc5c4CCN3C[C@@H]2CC[C@@H]1O | · | – | – | – | – | ·
COc1ccc(NC(=O)CSc2nc(O)cc(=O)[nH]2)c(OC)c1 | – | 99 | – | – | – | –
COCCn1nnnc1C(c1cc2cc(OC)c(OC)cc2[nH]c1=O)N1CCN(c2ccc(O)cc2)CC1 (stereo not drawn) | – | · | – | – | – | 28.3
O=C(Nc1ccc(S(=O)(=O)Nc2ncccn2)cc1)c1ccc2ncsc2c1 | – | 99 | – | – | – | –
CN1CCN(S(=O)(=O)c2ccc(NC(=S)NC(=O)C(C)(C)C)cc2)CC1 | – | – | – | – | – | –
COC(=O)c1cccc(NC(=S)Nc2cccc(Cl)c2C)c1 | – | – | – | – | – | –
O=S1(=O)C[C@@H](O)[C@@H](Nc2ccc(Cl)cc2)C1 | – | 97.5 | – | – | – | –
COCCCNc1nc(CC(C)C)nc2c1nnn2Cc1ccccc1 | – | – | – | – | – | –
CC(C)c1ccc(NC2CCCN(C(=O)c3cccnc3)C2)cc1 (stereo not drawn) | – | – | – | – | – | –
O=c1cc(CO)oc(CN2CCN(c3cccc(C(F)(F)F)c3)CC2)c1O | – | ? | – | – | – | 29
CC(C)Oc1ccc(C(=O)Nc2ccccc2N2CCCC2)cc1 | – | 98 | – | – | – | –
CC(C)CC(NC(N)=O)C(=O)NCCc1ccc(Cl)cc1Cl (stereo not drawn) | – | – | – | – | – | –
CC1CCN(CCCn2c(=S)[nH]c3ccc(N4CCOCC4)cc3c2=O)CC1 | – | 85 | – | – | – | –
CN(CC(=O)NCc1ccco1)S(=O)(=O)c1ccc2c(c1)n(C)c(=O)c(=O)n2C | – | 91.8 | – | – | – | –
CN(CC(=O)Nc1ccccc1C(F)(F)F)C(=O)c1ccc2c(=O)n3c(nc2c1)CCC3 | · | · | · | – | · | ·
O=S(=O)(c1ccccc1)N(F)S(=O)(=O)c1ccccc1 | · | – | · | – | · | ·
COCCn1c(-c2ccccc2)csc1=Nc1cccnc1 | – | – | – | – | – | –
COc1cc(/C=N/N=C(\N)c2nonc2N)ccc1O | – | 99 | – | – | – | –
CSCCC(NC(=O)c1ccco1)C(=O)Nc1ccncc1 (stereo not drawn) | – | – | – | – | – | –
COc1cc(CN2CCNC(=O)C2CC(=O)NC2CCC2)cc(OC)c1 (stereo not drawn) | – | – | – | – | – | –
Cc1ccc(-c2csc(NC(=O)CSC3=NCCS3)n2)cc1 | – | 100 | – | – | – | –
CCNC(=O)/C(=C/c1ccco1)NC(=O)/C=C/c1ccccc1 | – | – | – | – | – | –
O=C(NCCC1=CCCCC1)c1ccc(-n2cncn2)c([N+](=O)[O-])c1 | · | – | – | – | – | ·
O=[N+]([O-])c1ccc(N/N=C\c2cccn2-c2ccccc2)nc1 | – | ? | – | – | – | 47
CCc1ccc(NC(=O)CSC2=C(C#N)C(c3ccco3)C3=C(CCCC3=O)N2)cc1 (stereo not drawn) | – | – | – | – | – | –
COCCN(C(=O)CSc1nnc(-c2cccs2)n1N)c1c(N)n(Cc2ccccc2)c(=O)[nH]c1=O | – | – | – | – | – | –
